Article PMC11463018 (Journal of Enzyme Inhibition and Medicinal Chemistry, 2024)

What was measured:
[1] = Microsomal stability assay; type: in vitro ADME; conditions: human, human liver microsomes, pH 7.4
Summary of the method: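 Human liver microsomes at 0.8 mg/mL, with magnesium chloride and potassium phosphate buffer (pH 7.4), incubated with test compound at 0.5 μM. Mix prewarmed 5 min at 37 °C, then started with NADPH. Stopped at 0, 5, 10, 15, 30, 60 or 90 min with ice-cold ethyl acetate, spun 4000 rpm for 10 min at 4 °C. Supernatant analysed by LC-MS/MS and half-life determined.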

[2] = system: SK-MEL-2; assay: NCI-60 screening, SK-MEL-2; type: cell-based; conditions: Homo sapiens, SK-MEL-2, read-out: GI50, SK-MEL-2
[3] = system: MALME-3M; assay: NCI-60 screening, MALME-3M; type: cell-based; conditions: Homo sapiens, read-out: GI50, MALME-3M
[4] = biological target: HDAC2 (Homo sapiens, UniProt Q92769); assay: In vitro HDAC enzyme assay; type: biochemical
[5] = biological target: HDAC1 (Homo sapiens, UniProt Q13547); assay: In vitro HDAC enzyme assay; type: biochemical
[6] = system: UACC-257; assay: NCI-60 screening, UACC-257; type: cell-based; conditions: Homo sapiens, UACC-257, read-out: GI50, UACC-257
[7] = system: HCT-116; assay: NCI-60 screening, HCT-116; type: cell-based; conditions: Homo sapiens, HCT-116, read-out: GI50, HCT-116
[8] = biological target: HDAC7 (Homo sapiens, UniProt Q8WUI4); assay: In vitro HDAC enzyme assay; type: biochemical
[9] = system: SK-MEL-5; assay: NCI-60 screening, SK-MEL-5; type: cell-based; conditions: Homo sapiens, SK-MEL-5, read-out: GI50, SK-MEL-5
[10] = biological target: JAK2 (Homo sapiens, UniProt O60674); assay: Kinase inhibition assay; type: biochemical
[11] = system: SK-MEL-28; assay: NCI-60 screening, SK-MEL-28; type: cell-based; conditions: Homo sapiens, SK-MEL-28, read-out: GI50, SK-MEL-28
[12] = system: RPMI-8226 cells; assay: Apoptosis assay; type: cell-based, human; conditions: 1 μM, 48 h, flow cytometry
[13] = biological target: HDAC3 (Homo sapiens, UniProt O15379); assay: In vitro HDAC enzyme assay; type: biochemical
[14] = system: RPMI-8226; assay: cells; type: cell-based; conditions: Homo sapiens, RPMI-8226, read-out: Antiproliferative effect IC50, RPMI-8226
[15] = system: A549/ATCC; assay: NCI-60 screening, A549/ATCC; type: cell-based; conditions: Homo sapiens, A549, read-out: GI50, A549/ATCC
[16] = system: SR; assay: NCI-60 screening, SR; type: cell-based; conditions: Homo sapiens, read-out: GI50, SR
[17] = biological target: HDAC8 (Homo sapiens, UniProt Q9BY41); assay: In vitro HDAC enzyme assay; type: biochemical
[18] = system: MDA-MB-231; assay: cells; type: cell-based; conditions: Homo sapiens, MDA-MB-231, read-out: Antiproliferative effect IC50, MDA-MB-231
[19] = system: CCRF-CEM; assay: NCI-60 screening, CCRF-CEM; type: cell-based; conditions: Homo sapiens, read-out: GI50, CCRF-CEM
[20] = system: SNB-19; assay: NCI-60 screening, SNB-19; type: cell-based; conditions: Homo sapiens, SNB-19, read-out: GI50, SNB-19
[21] = biological target: HDAC11 (Homo sapiens, UniProt Q96DB2); assay: In vitro HDAC enzyme assay; type: biochemical
[22] = system: HL60; assay: NCI-60 screening, HL60; type: cell-based; conditions: Homo sapiens, HL-60, read-out: GI50, HL60
[23] = system: K-562; assay: NCI-60 screening, K-562; type: cell-based; conditions: Homo sapiens, K562, read-out: GI50, K-562
[24] = biological target: TYK2 (Homo sapiens, UniProt P29597); assay: Kinase inhibition assay; type: biochemical
[25] = system: LOX IMVI; assay: NCI-60 screening, LOX IMVI; type: cell-based; conditions: Homo sapiens, read-out: GI50, LOX IMVI
[26] = system: HCT-15; assay: NCI-60 screening, HCT-15; type: cell-based; conditions: Homo sapiens, HCT-15, read-out: GI50, HCT-15
[27] = system: RPMI-8226; assay: NCI-60 screening, RPMI-8226; type: cell-based; conditions: Homo sapiens, RPMI-8226, read-out: GI50, RPMI-8226
[28] = biological target: JAK1 (Homo sapiens, UniProt P23458); assay: Kinase inhibition assay; type: biochemical
[29] = system: HS 578 T; assay: NCI-60 screening, HS 578 T; type: cell-based; conditions: Homo sapiens, read-out: GI50, HS 578 T
[30] = system: 786-0; assay: NCI-60 screening, 786-0; type: cell-based; conditions: Homo sapiens, 786-0, read-out: GI50, 786-0
[31] = system: M14; assay: NCI-60 screening, M14; type: cell-based; conditions: Homo sapiens, M14, read-out: GI50, M14
[32] = biological target: HDAC4 (Homo sapiens, UniProt P56524); assay: In vitro HDAC enzyme assay; type: biochemical
[33] = system: NCI-H522; assay: NCI-60 screening, NCI-H522; type: cell-based; conditions: Homo sapiens, NCI-H522, read-out: GI50, NCI-H522
[34] = system: OVCAR-3; assay: NCI-60 screening, OVCAR-3; type: cell-based; conditions: Homo sapiens, OVCAR-3, read-out: GI50, OVCAR-3
[35] = biological target: HDAC5 (Homo sapiens, UniProt Q9UQL6); assay: In vitro HDAC enzyme assay; type: biochemical
[36] = system: MOLT-4; assay: NCI-60 screening, MOLT-4; type: cell-based; conditions: Homo sapiens, MOLT-4, read-out: GI50, MOLT-4

Chain of TYK2 (P29597 whole entry): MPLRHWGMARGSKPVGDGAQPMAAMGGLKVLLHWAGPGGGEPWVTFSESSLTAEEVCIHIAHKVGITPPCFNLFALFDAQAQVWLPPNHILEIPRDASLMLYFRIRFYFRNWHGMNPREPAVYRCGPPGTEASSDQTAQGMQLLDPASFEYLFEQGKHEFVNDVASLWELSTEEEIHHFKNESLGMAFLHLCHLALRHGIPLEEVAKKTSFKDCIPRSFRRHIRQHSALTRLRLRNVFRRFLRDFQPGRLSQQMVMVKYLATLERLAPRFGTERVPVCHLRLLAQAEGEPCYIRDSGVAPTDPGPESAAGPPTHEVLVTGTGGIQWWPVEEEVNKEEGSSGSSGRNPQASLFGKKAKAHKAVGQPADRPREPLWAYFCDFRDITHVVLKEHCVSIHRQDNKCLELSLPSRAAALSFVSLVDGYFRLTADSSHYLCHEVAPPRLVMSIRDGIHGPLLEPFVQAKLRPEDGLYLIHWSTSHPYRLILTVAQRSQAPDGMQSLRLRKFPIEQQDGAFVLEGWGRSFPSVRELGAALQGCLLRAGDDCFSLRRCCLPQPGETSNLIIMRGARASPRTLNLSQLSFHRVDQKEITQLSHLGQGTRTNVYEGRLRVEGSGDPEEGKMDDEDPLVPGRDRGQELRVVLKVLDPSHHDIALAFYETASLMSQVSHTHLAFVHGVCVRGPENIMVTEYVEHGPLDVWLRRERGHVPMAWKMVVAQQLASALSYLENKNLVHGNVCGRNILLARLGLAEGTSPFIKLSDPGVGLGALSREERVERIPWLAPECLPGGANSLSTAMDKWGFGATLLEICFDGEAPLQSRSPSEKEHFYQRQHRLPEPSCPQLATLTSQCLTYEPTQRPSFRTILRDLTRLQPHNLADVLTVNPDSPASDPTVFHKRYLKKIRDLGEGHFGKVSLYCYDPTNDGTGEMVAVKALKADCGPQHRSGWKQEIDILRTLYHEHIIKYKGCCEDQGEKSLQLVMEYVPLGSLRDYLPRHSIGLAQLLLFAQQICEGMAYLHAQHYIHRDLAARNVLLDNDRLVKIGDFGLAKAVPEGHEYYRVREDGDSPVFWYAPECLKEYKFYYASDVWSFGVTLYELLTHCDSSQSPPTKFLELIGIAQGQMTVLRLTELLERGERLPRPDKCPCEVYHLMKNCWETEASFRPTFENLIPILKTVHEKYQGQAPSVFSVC
Chain of HDAC1 (Q13547 whole entry): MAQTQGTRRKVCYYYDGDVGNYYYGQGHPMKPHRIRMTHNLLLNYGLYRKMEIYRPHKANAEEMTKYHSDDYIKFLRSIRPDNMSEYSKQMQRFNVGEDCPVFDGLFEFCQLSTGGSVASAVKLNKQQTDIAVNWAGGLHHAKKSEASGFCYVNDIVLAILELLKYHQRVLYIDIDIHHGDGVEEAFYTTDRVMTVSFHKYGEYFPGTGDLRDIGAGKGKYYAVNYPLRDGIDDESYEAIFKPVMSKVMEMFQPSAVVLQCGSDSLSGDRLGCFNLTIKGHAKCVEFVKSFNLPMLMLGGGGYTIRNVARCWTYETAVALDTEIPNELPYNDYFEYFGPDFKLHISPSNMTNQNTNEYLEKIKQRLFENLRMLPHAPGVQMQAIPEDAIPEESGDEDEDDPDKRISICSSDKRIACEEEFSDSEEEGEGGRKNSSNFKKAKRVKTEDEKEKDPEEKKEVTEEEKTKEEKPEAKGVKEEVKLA
Chain of HDAC3 (O15379 whole entry): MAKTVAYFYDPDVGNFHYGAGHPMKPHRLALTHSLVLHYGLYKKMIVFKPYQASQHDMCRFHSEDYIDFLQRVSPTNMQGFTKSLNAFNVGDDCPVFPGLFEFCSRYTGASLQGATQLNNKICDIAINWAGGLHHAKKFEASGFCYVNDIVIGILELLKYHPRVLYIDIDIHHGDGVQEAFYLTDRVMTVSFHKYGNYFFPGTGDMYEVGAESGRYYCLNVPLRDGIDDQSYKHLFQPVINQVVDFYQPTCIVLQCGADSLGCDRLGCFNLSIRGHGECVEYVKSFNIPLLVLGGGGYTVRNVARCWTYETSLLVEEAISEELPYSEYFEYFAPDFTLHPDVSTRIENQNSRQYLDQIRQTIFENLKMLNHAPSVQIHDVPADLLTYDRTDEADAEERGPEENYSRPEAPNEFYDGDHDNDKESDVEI
Chain of HDAC3 (Q9Y618 395-489 partner limits assumed): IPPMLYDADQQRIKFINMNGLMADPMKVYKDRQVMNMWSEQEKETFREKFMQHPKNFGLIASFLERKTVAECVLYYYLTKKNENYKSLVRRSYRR
Chain of HDAC5 (Q9UQL6 whole entry): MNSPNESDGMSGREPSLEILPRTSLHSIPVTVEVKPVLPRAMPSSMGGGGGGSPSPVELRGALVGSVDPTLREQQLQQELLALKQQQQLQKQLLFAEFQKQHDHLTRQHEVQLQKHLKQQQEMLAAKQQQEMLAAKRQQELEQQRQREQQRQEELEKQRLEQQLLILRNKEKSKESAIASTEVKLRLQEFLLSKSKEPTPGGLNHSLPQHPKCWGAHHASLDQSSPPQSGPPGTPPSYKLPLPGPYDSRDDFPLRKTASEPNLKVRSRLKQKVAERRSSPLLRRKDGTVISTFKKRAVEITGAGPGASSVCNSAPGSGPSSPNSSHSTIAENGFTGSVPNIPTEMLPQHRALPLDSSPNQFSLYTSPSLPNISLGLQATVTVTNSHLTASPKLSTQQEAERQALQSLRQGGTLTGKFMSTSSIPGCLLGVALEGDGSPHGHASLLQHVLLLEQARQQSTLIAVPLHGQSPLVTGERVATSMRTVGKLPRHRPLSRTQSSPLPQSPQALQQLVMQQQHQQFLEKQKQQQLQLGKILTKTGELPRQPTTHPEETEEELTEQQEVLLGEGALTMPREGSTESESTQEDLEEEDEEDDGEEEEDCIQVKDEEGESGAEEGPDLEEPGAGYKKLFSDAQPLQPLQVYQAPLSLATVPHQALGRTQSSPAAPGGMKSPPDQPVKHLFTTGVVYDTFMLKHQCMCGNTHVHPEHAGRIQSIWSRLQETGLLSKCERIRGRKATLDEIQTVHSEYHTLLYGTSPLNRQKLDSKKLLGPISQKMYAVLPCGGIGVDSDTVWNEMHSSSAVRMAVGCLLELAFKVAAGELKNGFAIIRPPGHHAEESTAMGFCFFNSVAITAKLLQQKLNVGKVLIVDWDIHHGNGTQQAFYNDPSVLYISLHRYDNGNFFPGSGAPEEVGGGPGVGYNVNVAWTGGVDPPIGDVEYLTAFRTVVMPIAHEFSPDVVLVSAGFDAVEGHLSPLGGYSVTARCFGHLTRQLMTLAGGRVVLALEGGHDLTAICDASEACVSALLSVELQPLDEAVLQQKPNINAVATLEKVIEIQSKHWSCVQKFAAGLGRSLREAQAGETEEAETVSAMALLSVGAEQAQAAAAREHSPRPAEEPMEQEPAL
Chain of HDAC4 (P56524 whole entry): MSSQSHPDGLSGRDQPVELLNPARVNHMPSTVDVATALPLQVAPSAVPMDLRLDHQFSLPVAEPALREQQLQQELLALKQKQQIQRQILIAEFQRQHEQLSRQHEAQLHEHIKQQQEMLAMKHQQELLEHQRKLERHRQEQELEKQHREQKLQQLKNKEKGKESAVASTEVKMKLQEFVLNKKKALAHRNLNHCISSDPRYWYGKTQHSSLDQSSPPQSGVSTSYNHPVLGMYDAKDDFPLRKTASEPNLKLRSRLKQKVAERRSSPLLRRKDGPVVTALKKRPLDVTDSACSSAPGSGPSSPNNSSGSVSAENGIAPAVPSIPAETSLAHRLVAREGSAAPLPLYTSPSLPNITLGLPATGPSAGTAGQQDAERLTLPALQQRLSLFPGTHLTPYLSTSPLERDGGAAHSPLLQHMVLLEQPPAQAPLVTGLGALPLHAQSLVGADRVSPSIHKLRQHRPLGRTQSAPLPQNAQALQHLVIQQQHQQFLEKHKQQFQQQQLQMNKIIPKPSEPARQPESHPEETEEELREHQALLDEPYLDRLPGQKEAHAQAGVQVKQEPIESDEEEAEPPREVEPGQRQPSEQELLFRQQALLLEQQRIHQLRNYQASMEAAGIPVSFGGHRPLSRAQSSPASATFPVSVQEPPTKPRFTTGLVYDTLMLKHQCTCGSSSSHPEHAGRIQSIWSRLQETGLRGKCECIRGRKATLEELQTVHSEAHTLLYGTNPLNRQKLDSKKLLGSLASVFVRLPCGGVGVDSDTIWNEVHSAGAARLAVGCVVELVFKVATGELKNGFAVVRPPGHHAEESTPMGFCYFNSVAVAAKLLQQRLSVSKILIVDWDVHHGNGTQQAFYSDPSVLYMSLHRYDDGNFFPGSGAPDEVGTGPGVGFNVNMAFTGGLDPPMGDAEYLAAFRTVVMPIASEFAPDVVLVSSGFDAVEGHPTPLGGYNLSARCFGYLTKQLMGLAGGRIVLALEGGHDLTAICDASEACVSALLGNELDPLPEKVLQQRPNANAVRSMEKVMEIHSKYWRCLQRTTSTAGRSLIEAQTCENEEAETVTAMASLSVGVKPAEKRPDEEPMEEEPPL
Chain of HDAC2 (Q92769 whole entry): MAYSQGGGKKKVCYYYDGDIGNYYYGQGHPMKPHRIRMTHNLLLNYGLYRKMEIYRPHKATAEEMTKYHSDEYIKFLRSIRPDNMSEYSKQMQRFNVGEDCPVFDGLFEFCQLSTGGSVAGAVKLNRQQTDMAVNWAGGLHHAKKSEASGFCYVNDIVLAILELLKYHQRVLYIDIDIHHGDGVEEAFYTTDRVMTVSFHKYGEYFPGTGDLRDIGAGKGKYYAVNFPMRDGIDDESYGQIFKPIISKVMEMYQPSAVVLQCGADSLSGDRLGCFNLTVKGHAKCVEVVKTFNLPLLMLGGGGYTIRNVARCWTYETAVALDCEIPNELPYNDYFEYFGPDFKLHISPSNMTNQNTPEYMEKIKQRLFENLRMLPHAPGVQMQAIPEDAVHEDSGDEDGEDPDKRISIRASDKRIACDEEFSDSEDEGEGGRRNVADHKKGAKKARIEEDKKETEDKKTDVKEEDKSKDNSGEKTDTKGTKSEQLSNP

half-life at 0.5 μM [1]: 14.5 h
IC50 [4]: 36.5 ± 0.95 nM
Fold weaker on HDAC2 than HDAC6 ([4]; IC50 HDAC2 vs HDAC6): ~8.5 fold
IC50 [5]: 25.4 ± 1.2 nM
Fold weaker on HDAC1 than HDAC6 ([5]; IC50 HDAC1 vs HDAC6): ~6 fold
IC50 [8]: 715 ± 33.5 nM
IC50 [10]: 278 ± 20 nM
IC50 [13]: 83 ± 2.4 nM
Fold weaker on HDAC3 than HDAC6 ([13]; IC50 HDAC3 vs HDAC6): ~19 fold
IC50 [14]: 120 ± 10 nM
IC50 [17]: 640 ± 28.3 nM
IC50 [18]: 750 ± 30 nM
IC50 [21]: 1400 ± 102 nM
IC50 [24]: 860 ± 33 nM
TYK2 IC50 ([24]; duplicate, SD <15%): very poor inhibitory activities
IC50 [28]: 165 ± 13 nM
IC50 [32]: > 50000 nM
HDAC4 IC50 ([32]; duplicate, SD <15%): no activity
IC50 [35]: > 50000 nM
HDAC5 IC50 ([35]; duplicate, SD <15%): no activity
Compound: O=C(NO)c1ccc(CNc2nc3cccc(-c4ccc5c(c4)OCO5)n3n2)cc1 [Compound 19, 4-(((5-(Benzo[d][1, 3]dioxol-5-yl)-[1,2, 4]triazolo[1,5-a]pyridin-2-yl)amino)methyl)-N-hydroxybenzamide]
GI50 [2]: 250 nM
GI50 [3]: 250 nM
GI50 [6]: 360 nM
GI50 [7]: 440 nM
GI50 [9]: 550 nM
GI50 [11]: 480 nM
Induction of RPMI-8226 cells apoptosis [12]: 85.3%
GI50 [15]: 890 nM
GI50 [16]: 100 nM
GI50 [19]: 310 nM
GI50 [20]: 1000 nM
GI50 [22]: 440 nM
GI50 [23]: 320 nM
GI50 [25]: 690 nM
GI50 [26]: 690 nM
GI50 [27]: 100 nM
GI50 [29]: 140 nM
GI50 [30]: 1000 nM
GI50 [31]: 550 nM
GI50 [33]: 100 nM
GI50 [34]: 420 nM
GI50 [36]: 350 nM
